From the M2OR odorant receptor database

Assays:
Conditions in all cases: stereoisomer not certain
UniProt Q8VF52 = target: T1, UniProt Q8VF52
T1 sequence (whole entry): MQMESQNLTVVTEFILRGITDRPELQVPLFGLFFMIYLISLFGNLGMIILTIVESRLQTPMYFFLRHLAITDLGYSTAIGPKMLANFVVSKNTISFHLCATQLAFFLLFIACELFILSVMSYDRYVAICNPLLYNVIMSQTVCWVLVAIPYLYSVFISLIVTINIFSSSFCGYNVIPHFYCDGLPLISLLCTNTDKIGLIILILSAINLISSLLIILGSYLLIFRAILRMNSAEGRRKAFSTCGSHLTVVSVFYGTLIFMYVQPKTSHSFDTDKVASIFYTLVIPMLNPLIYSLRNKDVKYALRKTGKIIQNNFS
Summary of the method: (§1)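 Whether a receptor–molecule pair is responsive (active) rests on the original authors' judgment that its measured signal was statistically different from baseline. Pairs without that judgment are non-responsive (inactive). Sources used varied assay methods, commonly transient luciferase assays in mammalian cell lines.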

UniProt Q8VFG6 = target: T2, UniProt Q8VFG6
T2 sequence (whole entry): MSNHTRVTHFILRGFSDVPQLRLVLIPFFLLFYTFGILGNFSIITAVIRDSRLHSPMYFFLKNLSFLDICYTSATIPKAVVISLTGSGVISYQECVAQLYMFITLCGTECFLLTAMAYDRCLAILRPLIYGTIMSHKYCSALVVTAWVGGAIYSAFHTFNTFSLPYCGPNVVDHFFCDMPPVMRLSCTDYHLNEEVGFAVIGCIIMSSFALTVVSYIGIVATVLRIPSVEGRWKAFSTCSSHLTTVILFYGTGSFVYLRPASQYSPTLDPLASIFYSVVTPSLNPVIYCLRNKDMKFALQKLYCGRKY
Summary of the method: as §1

UniProt Q8VFM8 = target: T3, UniProt Q8VFM8
T3 sequence (whole entry): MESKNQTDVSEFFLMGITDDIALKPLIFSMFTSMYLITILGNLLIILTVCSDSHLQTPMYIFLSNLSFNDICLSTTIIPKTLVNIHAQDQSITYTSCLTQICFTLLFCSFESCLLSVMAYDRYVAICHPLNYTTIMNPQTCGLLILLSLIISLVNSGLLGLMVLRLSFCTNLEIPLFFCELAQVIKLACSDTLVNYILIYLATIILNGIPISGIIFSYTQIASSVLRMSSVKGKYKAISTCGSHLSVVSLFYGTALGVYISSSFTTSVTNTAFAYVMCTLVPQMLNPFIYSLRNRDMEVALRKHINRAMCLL
Summary of the method: as §1

UniProt Q8VFP5 = target: T4, UniProt Q8VFP5
T4 sequence (whole entry): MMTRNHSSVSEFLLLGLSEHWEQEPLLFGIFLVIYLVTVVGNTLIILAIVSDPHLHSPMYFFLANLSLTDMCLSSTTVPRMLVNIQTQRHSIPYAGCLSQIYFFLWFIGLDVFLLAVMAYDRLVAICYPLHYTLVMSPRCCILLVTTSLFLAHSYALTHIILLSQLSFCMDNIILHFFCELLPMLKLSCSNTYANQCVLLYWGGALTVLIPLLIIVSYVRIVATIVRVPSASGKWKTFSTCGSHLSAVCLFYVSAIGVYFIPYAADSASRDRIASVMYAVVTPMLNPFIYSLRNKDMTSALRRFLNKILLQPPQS
Summary of the method: as §1

UniProt Q8VFZ6 = target: T5, UniProt Q8VFZ6
T5 sequence (whole entry): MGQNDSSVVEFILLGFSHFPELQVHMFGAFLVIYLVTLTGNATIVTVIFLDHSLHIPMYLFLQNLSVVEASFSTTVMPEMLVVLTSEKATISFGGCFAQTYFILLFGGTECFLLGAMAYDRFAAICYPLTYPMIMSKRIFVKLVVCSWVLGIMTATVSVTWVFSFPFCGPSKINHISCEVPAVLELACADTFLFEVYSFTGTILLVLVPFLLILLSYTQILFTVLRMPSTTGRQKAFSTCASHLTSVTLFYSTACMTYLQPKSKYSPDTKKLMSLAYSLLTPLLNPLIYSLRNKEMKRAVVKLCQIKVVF
Summary of the method: as §1

UniProt Q8VG01 = target: T6, UniProt Q8VG01
T6 sequence (whole entry): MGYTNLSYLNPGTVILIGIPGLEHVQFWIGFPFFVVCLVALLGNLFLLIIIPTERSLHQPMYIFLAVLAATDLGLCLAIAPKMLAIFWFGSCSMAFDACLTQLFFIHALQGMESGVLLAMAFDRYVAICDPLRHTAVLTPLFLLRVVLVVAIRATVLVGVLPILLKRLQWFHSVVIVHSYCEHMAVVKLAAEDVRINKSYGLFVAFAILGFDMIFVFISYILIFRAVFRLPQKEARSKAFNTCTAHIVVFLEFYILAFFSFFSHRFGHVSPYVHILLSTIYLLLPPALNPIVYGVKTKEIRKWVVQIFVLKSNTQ
Summary of the method: as §1

UniProt Q8VG22 = target: T7, UniProt Q8VG22
T7 sequence (whole entry): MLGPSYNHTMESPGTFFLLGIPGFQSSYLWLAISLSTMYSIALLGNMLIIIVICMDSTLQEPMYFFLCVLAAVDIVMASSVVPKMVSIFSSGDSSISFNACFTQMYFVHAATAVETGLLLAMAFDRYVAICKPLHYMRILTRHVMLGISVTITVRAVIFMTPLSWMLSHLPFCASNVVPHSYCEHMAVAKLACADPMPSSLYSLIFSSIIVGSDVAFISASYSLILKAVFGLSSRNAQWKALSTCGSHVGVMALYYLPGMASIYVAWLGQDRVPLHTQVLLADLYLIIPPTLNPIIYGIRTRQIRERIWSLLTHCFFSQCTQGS
Summary of the method: as §1

UniProt Q8VG27 = target: T8, UniProt Q8VG27
T8 sequence (whole entry): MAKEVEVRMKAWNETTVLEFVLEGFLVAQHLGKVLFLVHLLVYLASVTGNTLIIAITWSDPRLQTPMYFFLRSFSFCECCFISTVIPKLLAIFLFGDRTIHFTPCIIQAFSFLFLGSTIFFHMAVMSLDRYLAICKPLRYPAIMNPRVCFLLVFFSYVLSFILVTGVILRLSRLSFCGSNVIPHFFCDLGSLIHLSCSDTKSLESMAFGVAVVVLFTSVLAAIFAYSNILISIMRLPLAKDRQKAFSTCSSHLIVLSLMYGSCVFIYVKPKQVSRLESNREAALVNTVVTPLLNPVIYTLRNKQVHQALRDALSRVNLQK
Summary of the method: as §1

UniProt Q8VG49 = target: T9, UniProt Q8VG49
T9 sequence (whole entry): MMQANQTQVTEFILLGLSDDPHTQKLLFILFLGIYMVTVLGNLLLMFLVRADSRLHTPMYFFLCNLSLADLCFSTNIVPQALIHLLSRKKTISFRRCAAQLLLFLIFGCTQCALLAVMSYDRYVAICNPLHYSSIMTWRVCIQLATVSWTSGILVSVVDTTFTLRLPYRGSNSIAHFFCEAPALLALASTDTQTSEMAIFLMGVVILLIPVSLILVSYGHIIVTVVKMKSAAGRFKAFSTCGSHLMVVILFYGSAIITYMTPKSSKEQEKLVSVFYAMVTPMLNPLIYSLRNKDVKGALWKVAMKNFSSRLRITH
Summary of the method: as §1

UniProt Q8VG53 = target: T10, UniProt Q8VG53
T10 sequence (whole entry): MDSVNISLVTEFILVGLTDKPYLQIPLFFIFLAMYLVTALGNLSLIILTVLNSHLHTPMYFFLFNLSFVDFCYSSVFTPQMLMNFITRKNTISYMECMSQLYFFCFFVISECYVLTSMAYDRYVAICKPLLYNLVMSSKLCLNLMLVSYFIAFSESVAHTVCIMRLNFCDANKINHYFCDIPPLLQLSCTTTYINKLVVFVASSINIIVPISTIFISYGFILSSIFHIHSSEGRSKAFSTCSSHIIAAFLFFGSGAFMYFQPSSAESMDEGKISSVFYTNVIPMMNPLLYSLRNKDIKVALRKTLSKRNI
Summary of the method: as §1

UniProt Q8VG64 = target: T11, UniProt Q8VG64
T11 sequence (whole entry): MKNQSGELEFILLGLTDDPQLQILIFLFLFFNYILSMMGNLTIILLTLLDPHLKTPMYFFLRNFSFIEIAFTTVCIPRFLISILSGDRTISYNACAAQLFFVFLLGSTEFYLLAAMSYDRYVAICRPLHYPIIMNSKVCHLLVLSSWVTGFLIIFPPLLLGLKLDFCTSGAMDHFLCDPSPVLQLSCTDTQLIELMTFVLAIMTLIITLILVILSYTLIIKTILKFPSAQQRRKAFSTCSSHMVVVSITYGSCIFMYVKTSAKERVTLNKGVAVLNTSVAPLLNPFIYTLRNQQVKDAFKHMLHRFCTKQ
Summary of the method: as §1

UniProt Q8VG77 = target: T12, UniProt Q8VG77
T12 sequence (whole entry): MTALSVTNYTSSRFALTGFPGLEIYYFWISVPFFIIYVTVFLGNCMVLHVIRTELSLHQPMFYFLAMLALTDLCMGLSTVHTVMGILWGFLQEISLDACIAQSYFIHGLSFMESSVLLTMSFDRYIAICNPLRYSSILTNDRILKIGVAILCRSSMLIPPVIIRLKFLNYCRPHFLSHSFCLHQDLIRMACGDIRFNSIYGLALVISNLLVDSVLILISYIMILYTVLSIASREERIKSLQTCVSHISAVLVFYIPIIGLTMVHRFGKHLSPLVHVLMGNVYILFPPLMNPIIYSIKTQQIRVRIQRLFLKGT
Summary of the method: as §1

UniProt Q8VG96 = target: T13, UniProt Q8VG96
T13 sequence (whole entry): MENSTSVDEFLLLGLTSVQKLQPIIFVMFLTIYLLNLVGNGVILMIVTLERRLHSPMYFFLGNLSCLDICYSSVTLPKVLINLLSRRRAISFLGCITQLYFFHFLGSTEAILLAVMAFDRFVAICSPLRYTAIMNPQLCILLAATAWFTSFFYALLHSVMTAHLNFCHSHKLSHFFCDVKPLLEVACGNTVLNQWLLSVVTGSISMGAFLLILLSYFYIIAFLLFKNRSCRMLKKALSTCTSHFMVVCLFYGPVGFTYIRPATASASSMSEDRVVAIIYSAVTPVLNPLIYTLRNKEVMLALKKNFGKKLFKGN
Summary of the method: as §1

UniProt Q8VGB9 = target: T14, UniProt Q8VGB9
T14 sequence (whole entry): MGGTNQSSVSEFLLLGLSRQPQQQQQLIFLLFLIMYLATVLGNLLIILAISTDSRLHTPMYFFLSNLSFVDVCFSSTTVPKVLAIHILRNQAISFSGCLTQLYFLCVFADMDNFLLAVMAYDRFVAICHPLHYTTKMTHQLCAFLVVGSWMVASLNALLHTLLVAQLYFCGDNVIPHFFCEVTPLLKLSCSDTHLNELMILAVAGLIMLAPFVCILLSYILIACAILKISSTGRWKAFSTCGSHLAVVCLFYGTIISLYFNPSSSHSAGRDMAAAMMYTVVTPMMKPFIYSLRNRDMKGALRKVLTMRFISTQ
Summary of the method: as §1

UniProt Q8VGC6 = target: T15, UniProt Q8VGC6
T15 sequence (whole entry): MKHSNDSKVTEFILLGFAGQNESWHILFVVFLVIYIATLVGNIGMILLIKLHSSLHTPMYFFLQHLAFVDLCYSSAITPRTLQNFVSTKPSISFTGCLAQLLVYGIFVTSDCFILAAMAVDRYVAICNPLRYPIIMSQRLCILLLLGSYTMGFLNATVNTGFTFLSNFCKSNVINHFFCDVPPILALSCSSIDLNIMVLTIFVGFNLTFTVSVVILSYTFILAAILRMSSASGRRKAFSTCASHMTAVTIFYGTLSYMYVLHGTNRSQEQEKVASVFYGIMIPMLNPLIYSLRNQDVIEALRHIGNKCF
Summary of the method: as §1

UniProt Q8VGD7 = target: T16, UniProt Q8VGD7
T16 sequence (whole entry): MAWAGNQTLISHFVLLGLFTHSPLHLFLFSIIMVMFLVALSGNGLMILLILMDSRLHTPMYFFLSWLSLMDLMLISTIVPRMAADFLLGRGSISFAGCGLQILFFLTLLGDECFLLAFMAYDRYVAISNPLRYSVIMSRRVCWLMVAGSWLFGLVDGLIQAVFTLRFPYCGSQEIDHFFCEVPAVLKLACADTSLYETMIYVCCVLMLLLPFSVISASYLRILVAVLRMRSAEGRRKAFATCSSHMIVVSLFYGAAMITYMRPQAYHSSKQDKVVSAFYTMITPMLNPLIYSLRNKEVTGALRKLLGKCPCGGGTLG
Summary of the method: as §1

UniProt Q8VGH1 = target: T17, UniProt Q8VGH1
T17 sequence (whole entry): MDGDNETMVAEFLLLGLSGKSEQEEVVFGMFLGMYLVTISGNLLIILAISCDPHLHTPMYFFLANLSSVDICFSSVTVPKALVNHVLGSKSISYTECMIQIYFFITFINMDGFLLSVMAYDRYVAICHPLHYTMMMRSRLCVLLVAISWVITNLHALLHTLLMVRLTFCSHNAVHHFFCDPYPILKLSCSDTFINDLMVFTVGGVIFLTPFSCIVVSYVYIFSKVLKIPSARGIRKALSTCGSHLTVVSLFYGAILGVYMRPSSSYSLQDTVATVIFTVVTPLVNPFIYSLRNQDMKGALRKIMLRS
Summary of the method: as §1

UniProt Q8VGJ1 = target: T18, UniProt Q8VGJ1
T18 sequence (whole entry): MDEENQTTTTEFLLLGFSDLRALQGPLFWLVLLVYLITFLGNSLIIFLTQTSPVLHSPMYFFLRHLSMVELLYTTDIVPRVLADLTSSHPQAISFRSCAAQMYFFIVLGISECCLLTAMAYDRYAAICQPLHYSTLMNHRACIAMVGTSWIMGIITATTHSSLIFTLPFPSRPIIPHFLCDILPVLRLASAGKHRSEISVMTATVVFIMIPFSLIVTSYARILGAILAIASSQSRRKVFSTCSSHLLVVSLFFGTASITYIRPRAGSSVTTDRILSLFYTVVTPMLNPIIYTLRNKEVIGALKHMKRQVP
Summary of the method: as §1

UniProt Q8VGJ3 = target: T19, UniProt Q8VGJ3
T19 sequence (whole entry): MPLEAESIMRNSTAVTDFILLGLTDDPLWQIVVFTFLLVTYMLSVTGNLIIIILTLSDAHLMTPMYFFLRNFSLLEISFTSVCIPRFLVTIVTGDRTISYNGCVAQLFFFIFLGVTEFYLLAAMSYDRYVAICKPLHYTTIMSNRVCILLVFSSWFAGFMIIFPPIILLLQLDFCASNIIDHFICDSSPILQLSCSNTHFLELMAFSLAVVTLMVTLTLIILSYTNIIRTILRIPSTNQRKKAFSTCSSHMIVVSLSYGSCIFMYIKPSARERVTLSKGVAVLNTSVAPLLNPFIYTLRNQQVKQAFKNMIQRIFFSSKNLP
Summary of the method: as §1

Measured: odorant receptor agonist call;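 note: active if original authors judged signal statistically different from baseline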

O=c1cc(O)c2ccccc2o1
active: UniProt Q8VG22
inactive: all other assays above
